Legend:
Assay type in all cases: functional
CCRF-CEM = assay: Anticancer activity against human CCRF-CEM cells assessed as cell growth at 10 uM after 48 hrs by sulforhodamine B assay relative to control; details: read-out: Activity
Method in brief: (§1)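 Single-dose NCI-60 panel screen: compound added at 10 µM and the culture incubated 48 h. The end point was read by protein staining with sulforhodamine B. The value is percent growth of treated cells relative to untreated control cells, reported as a mean graph across the panel.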

BT-549 = assay: Anticancer activity against human BT549 cells assessed as cell growth at 10 uM after 48 hrs by sulforhodamine B assay relative to control; details: BT-549, 48 h, read-out: Activity; method in brief: as §1
Hs-578T = assay: Anticancer activity against human Hs 578T cells assessed as cell growth at 10 uM after 48 hrs by sulforhodamine B assay relative to control; details: read-out: Activity; method in brief: as §1
SN12C = assay: Anticancer activity against human SN12C cells assessed as cell growth at 10 uM after 48 hrs by sulforhodamine B assay relative to control; details: read-out: Activity; method in brief: as §1
TK-10 = assay: Anticancer activity against human TK10 cells assessed as cell growth at 10 uM after 48 hrs by sulforhodamine B assay relative to control; details: TK-10, 48 h, read-out: Activity
Method in brief: (§2)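 NCI-60 single-dose screen: compound added at 10 µM, cultures incubated 48 h. End point by sulforhodamine B protein-binding dye. Value reported as percent growth of treated cells relative to untreated control cells.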

NCI-H23 = assay: Anticancer activity against human NCI-H23 cells assessed as cell growth at 10 uM after 48 hrs by sulforhodamine B assay relative to control; details: NCI-H23, 48 h, read-out: Activity; method in brief: as §1
OVCAR-4 = assay: Anticancer activity against human OVCAR4 cells assessed as cell growth at 10 uM after 48 hrs by sulforhodamine B assay relative to control; details: OVCAR-4, 48 h, read-out: Activity; method in brief: as §1
HT-29 = assay: Anticancer activity against human HT-29 cells assessed as cell growth at 10 uM after 48 hrs by sulforhodamine B assay relative to control; details: HT-29, 48 h, read-out: Activity; method in brief: as §1
CAKI-1 = assay: Anticancer activity against human Caki1 cells assessed as cell growth at 10 uM after 48 hrs by sulforhodamine B assay relative to control; details: CAKI-1, 48 h, read-out: Activity; method in brief: as §1
IGROV-1 = assay: Anticancer activity against human IGROV1 cells assessed as cell growth at 10 uM after 48 hrs by sulforhodamine B assay relative to control; details: IGROV-1, 48 h, read-out: Activity; method in brief: as §1
NCI-H522 = assay: Anticancer activity against human NCI-H522 cells assessed as cell growth at 10 uM after 48 hrs by sulforhodamine B assay relative to control; details: NCI-H522, 48 h, read-out: Activity; method in brief: as §1
T47D = assay: Anticancer activity against human T47D cells assessed as cell growth at 10 uM after 48 hrs by sulforhodamine B assay relative to control; details: read-out: Activity; method in brief: as §2
OVCAR-8 = assay: Anticancer activity against human OVCAR8 cells assessed as cell growth at 10 uM after 48 hrs by sulforhodamine B assay relative to control; details: OVCAR-8, 48 h, read-out: Activity; method in brief: as §1
NCI-H322M = assay: Anticancer activity against human NCI-H322M cells assessed as cell growth at 10 uM after 48 hrs by sulforhodamine B assay relative to control; details: read-out: Activity; method in brief: as §1
786-0 = assay: Anticancer activity against human 786-0 cells assessed as cell growth at 10 uM after 48 hrs by sulforhodamine B assay relative to control; details: 786-0, 48 h, read-out: Activity; method in brief: as §1
HL-60(TB) = assay: Anticancer activity against human HL-60(TB) cells assessed as cell growth at 10 uM after 48 hrs by sulforhodamine B assay relative to control; details: HL-60, 48 h, read-out: Activity
Method in brief: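 NCI-60 human tumour panel single-dose screen: cells exposed to 10 µM compound for 48 h. Growth end point read with sulforhodamine B protein-binding dye. Expressed as percent growth of treated cells versus untreated control cells.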

OVCAR-3 = assay: Anticancer activity against human OVCAR3 cells assessed as cell growth at 10 uM after 48 hrs by sulforhodamine B assay relative to control; details: OVCAR-3, 48 h, read-out: Activity; method in brief: as §1
UACC-62 = assay: Anticancer activity against human UACC62 cells assessed as cell growth at 10 uM after 48 hrs by sulforhodamine B assay relative to control; details: UACC-62, 48 h, read-out: Activity; method in brief: as §2
SF-268 = assay: Anticancer activity against human SF268 cells assessed as cell growth at 10 uM after 48 hrs by sulforhodamine B assay relative to control; details: SF-268, 48 h, read-out: Activity; method in brief: as §1
MDA-MB-468 = assay: Anticancer activity against human MDA-MB-468 cells assessed as cell growth at 10 uM after 48 hrs by sulforhodamine B assay relative to control; details: MDA-MB-468, 48 h, read-out: Activity; method in brief: as §1
UO-31 = assay: Anticancer activity against human UO31 cells assessed as cell growth at 10 uM after 48 hrs by sulforhodamine B assay relative to control; details: UO-31, 48 h, read-out: Activity; method in brief: as §2
A549 = assay: Anticancer activity against human A549/ATCC cells assessed as cell growth at 10 uM after 48 hrs by sulforhodamine B assay relative to control; details: A549, 48 h, read-out: Activity; method in brief: as §1
M14 = assay: Anticancer activity against human M14 cells assessed as cell growth at 10 uM after 48 hrs by sulforhodamine B assay relative to control; details: M14, 48 h, read-out: Activity; method in brief: as §1
SK-MEL-2 = assay: Anticancer activity against human SK-MEL-2 cells assessed as cell growth at 10 uM after 48 hrs by sulforhodamine B assay relative to control; details: SK-MEL-2, 48 h, read-out: Activity; method in brief: as §1
SW-620 = assay: Anticancer activity against human SW620 cells assessed as cell growth at 10 uM after 48 hrs by sulforhodamine B assay relative to control; details: SW-620, 48 h, read-out: Activity; method in brief: as §2
SF-295 = assay: Anticancer activity against human SF295 cells assessed as cell growth at 10 uM after 48 hrs by sulforhodamine B assay relative to control; details: SF-295, 48 h, read-out: Activity; method in brief: as §1
UACC-257 = assay: Anticancer activity against human UACC257 cells assessed as cell growth at 10 uM after 48 hrs by sulforhodamine B assay relative to control; details: UACC-257, 48 h, read-out: Activity; method in brief: as §2
ACHN = assay: Anticancer activity against human ACHN cells assessed as cell growth at 10 uM after 48 hrs by sulforhodamine B assay relative to control; details: read-out: Activity; method in brief: as §1
RPMI-8226 = assay: Anticancer activity against human RPMI8226 cells assessed as cell growth at 10 uM after 48 hrs by sulforhodamine B assay relative to control; details: RPMI-8226, 48 h, read-out: Activity; method in brief: as §1
NCI-H460 = assay: Anticancer activity against human NCI-H460 cells assessed as cell growth at 10 uM after 48 hrs by sulforhodamine B assay relative to control; details: NCI-H460, 48 h, read-out: Activity; method in brief: as §1
NCI/ADR-RES = assay: Anticancer activity against human NCI/ADR-RES cells assessed as cell growth at 10 uM after 48 hrs by sulforhodamine B assay relative to control; details: read-out: Activity; method in brief: as §1

C=C1CC[C@@H]2[C@](C)(COC(C)=O)[C@H](OC(C)=O)CC[C@@]2(C)[C@H]1CC(Nc1ccc(S(=O)(=O)Nc2ccc(Cl)nn2)cc1)C1=CCOC1=O (some centres not stated)
growth at 10 µM (CCRF-CEM): -10.3% | growth at 10 µM (BT-549): -9.45% | growth at 10 µM (Hs-578T): 75.6% | growth at 10 µM (SN12C): -27.6% | growth at 10 µM (TK-10): 69.8% | growth at 10 µM (NCI-H23): 58.2% | growth at 10 µM (OVCAR-4): 30.9% | growth at 10 µM (HT-29): -18.3% | growth at 10 µM (CAKI-1): 31.8% | growth at 10 µM (IGROV-1): 43.3% | growth at 10 µM (NCI-H522): -34.5% | growth at 10 µM (T47D): 34.1% | growth at 10 µM (OVCAR-8): 16.9% | growth at 10 µM (NCI-H322M): 57% | growth at 10 µM (786-0): 58.8% | growth at 10 µM (HL-60(TB)): -17.5% | growth at 10 µM (OVCAR-3): -56.1% | growth at 10 µM (UACC-62): -50% | growth at 10 µM (SF-268): 43.3% | growth at 10 µM (MDA-MB-468): -32.3% | growth at 10 µM (UO-31): 18.4% | growth at 10 µM (A549): 61.6% | growth at 10 µM (M14): 10.7% | growth at 10 µM (SK-MEL-2): 58.3% | growth at 10 µM (SW-620): -37.7% | growth at 10 µM (SF-295): 92.8% | growth at 10 µM (UACC-257): 44% | growth at 10 µM (ACHN): 16.1% | growth at 10 µM (RPMI-8226): -19.2% | growth at 10 µM (NCI-H460): 14.5% | growth at 10 µM (NCI/ADR-RES): 16.7%

C=C1CC[C@@H]2[C@](C)(COC(C)=O)[C@H](OC(C)=O)CC[C@@]2(C)[C@H]1CC(Nc1ccc(S(=O)(=O)Nc2nc(C)cc(C)n2)cc1)C1=CCOC1=O (some centres not stated)
growth at 10 µM (CCRF-CEM): 2.96% | growth at 10 µM (BT-549): 71.9% | growth at 10 µM (Hs-578T): 99.8% | growth at 10 µM (SN12C): 38.2% | growth at 10 µM (TK-10): 111% | growth at 10 µM (NCI-H23): 84.3% | growth at 10 µM (OVCAR-4): 65% | growth at 10 µM (HT-29): 46.2% | growth at 10 µM (CAKI-1): 74% | growth at 10 µM (IGROV-1): 81.5% | growth at 10 µM (NCI-H522): 22% | growth at 10 µM (T47D): 68.8% | growth at 10 µM (OVCAR-8): 62% | growth at 10 µM (NCI-H322M): 97.2% | growth at 10 µM (786-0): 103% | growth at 10 µM (HL-60(TB)): 21.7% | growth at 10 µM (OVCAR-3): 44.8% | growth at 10 µM (UACC-62): 32.9% | growth at 10 µM (SF-268): 93.3% | growth at 10 µM (MDA-MB-468): 41% | growth at 10 µM (UO-31): 71.2% | growth at 10 µM (A549): 65.3% | growth at 10 µM (M14): 63.8% | growth at 10 µM (SK-MEL-2): 88.5% | growth at 10 µM (SW-620): 40% | growth at 10 µM (SF-295): 97% | growth at 10 µM (UACC-257): 67.9% | growth at 10 µM (ACHN): 71.6% | growth at 10 µM (RPMI-8226): 2.24% | growth at 10 µM (NCI-H460): 90.3% | growth at 10 µM (NCI/ADR-RES): 66.7%

From ChEMBL document CHEMBL4033712, “Synthesis and biological evaluation of new C-12(α/β)-(N-) sulfamoyl-phenylamino-14-deoxy-andrographolide derivatives as potent anti-cancer agents” (Bioorg Med Chem Lett, 2017)
